Source: paper PMC3037833 (Angewandte Chemie (International ed. in English), 2010)
Where two headings read alike, the source gives them in different places. No end group written: not given here.

T1: N1P1 (NHERF1 PDZ domain 1) (Homo sapiens, UniProt O14745)
T1 sequence (O14745 14-94 limits assumed): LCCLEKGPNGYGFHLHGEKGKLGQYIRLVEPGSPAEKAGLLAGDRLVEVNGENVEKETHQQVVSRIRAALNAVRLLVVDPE

T2: N1P2 (NHERF1 PDZ domain 2) (Homo sapiens, UniProt O14745)
T2 sequence (O14745 154-234 limits assumed): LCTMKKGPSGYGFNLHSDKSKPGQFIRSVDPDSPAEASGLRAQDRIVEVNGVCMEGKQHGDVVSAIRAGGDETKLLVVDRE

T3: F*-iCAL36
T3 chain: fluorescein-ANSRWPTSII

T4: SSR510 (Homo sapiens)
T4 chain: ANGLMQTSKL

T5: iCAL3610
T5 chain: ANSRWPTSII

T6: SSR56 (Homo sapiens, N-terminal cysteine on peptide)
T6 chain: MQTSKL

T7: iCAL366 (N-terminal cysteine on peptide)
T7 chain: WPTSII

T8: iCAL368
T8 chain: SRWPTSII

T9: iCAL056 (N-terminal cysteine on peptide)
T9 chain: MQTSKI

T10: iCAL356 (N-terminal cysteine on peptide)
T10 chain: WQTSII

T11: iCAL066 (N-terminal cysteine on peptide)
T11 chain: MQTSII

T12: CFTR10 (Homo sapiens)
T12 chain: TEEEVQDTRL

B1: NHERF1 PDZ1 (protein)
chain: LPRLCCLEKGPNGYGFHLHGEKGKLGQYIRLVEPGSPAEKAGLLAGDRLVEVNGENVEKETHQQVVSRIRAALNAVRLLVVDPETDE
B2: NHERF2 PDZ1 (protein)
chain: RPRLCRLVRGEQGYGFHLHGEKGRRGQFIRRVEPGSPAEAAALRAGDRLVEVNGVNVEGETHHQVVQRIKAVEGQTRLLVVDQETD
B3: NHERF1 PDZ2 (protein)
chain: RPRLCTMKKGPSGYGFNLHSDKSKPGQFIRSVDPDSPAEASGLRAQDRIVEVNGVCMEGKQHGDVVSAIRAGGDETKLLVVDRETDE
B4: NHERF2 PDZ2 (protein)
chain: LRPRLCHLRKGPQGYGFNLHSDKSRPGQYIRSVDPGSPAARSGLRAQDRLIEVNGQNVEGLRHAEVVASIKAREDEARLLVVDPETD

What was measured:
[1] = target: T1, N1P1 (NHERF1 PDZ domain 1); assay: Fluorescence polarization; format: binding
In short: (§1)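 Test peptides were assayed by fluorescence polarization inhibition for binding to the isolated PDZ domain; the same format was applied across the five CFTR-associated PDZ domains.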

[2] = target: T2, N1P2 (NHERF1 PDZ domain 2); assay: Fluorescence polarization; format: binding
In short: as §1

[3] = target: N2P1 (NHERF2 PDZ domain 1) (Homo sapiens, UniProt Q15599); assay: Fluorescence polarization; format: binding
[4] = target: N2P2 (NHERF2 PDZ domain 2) (Homo sapiens, UniProt Q15599); assay: Fluorescence polarization; format: binding
F*-iCAL36 = target: T3, F*-iCAL36; assay: fluorescence polarization
SSR510 = target: T4, SSR510; assay: fluorescence polarization competition
iCAL3610 = target: T5, iCAL3610; assay: fluorescence polarization competition
SSR56 = target: T6, SSR56; assay: fluorescence polarization competition
iCAL366 = target: T7, iCAL366; assay: fluorescence polarization competition
iCAL368 = target: T8, iCAL368; assay: fluorescence polarization competition
iCAL056 = target: T9, iCAL056; assay: fluorescence polarization competition
iCAL356 = target: T10, iCAL356; assay: fluorescence polarization competition
iCAL066 = target: T11, iCAL066; assay: fluorescence polarization competition
CFTR10 = target: T12, CFTR10; assay: fluorescence polarization competition

Molecule | Ki [1] [µM] | Ki [2] [µM] | Ki [3] [µM] | Ki [4] [µM] | Ki ([3]; SD) [µM] | Ki ([4]; SD) [µM] | Ki ([1]; SD) [µM] | Ki ([2]; SD) [µM] | Kd (F*-iCAL36) [µM] | Ki (SSR510) [µM] | Ki (iCAL3610) [µM] | Ki (SSR56) [µM] | Ki (iCAL366) [µM] | Ki (iCAL368) [µM] | Ki (iCAL056) [µM] | Ki (iCAL356) [µM] | Ki (iCAL066) [µM] | Ki (CFTR10) [µM]
CC[C@H](C)[C@H](NC(=O)[C@@H](NC(=O)[C@H](CO)NC(=O)[C@@H](NC(=O)[C@@H]1CCCN1C(=O)[C@H](Cc1c[nH]c2ccccc12)NC(=O)[C@H](CCCNC(=N)N)NC(=O)[C@H](CO)NC(=O)[C@H](CC(N)=O)NC(=O)[C@H](C)N)[C@@H](C)O)[C@@H](C)CC)C(=O)O [iCAL36_10] | > 5000 | > 5000 | > 5000 | > 3000 |  |  |  |  |  |  |  |  |  |  |  |  |  | 
SRWPTSII [iCAL36_8] | > 5000 | > 5000 |  |  | 516 ± 183 | 433 ± 154 |  |  |  |  |  |  |  |  |  |  |  | 
CC(C)C[C@H](NC(=O)[C@H](CCCNC(=N)N)NC(=O)[C@@H](NC(=O)[C@H](CC(=O)O)NC(=O)[C@H](CCC(N)=O)NC(=O)[C@@H](NC(=O)[C@H](CCC(=O)O)NC(=O)[C@H](CCC(=O)O)NC(=O)[C@H](CCC(=O)O)NC(=O)[C@@H](N)[C@@H](C)O)C(C)C)[C@@H](C)O)C(=O)O [CFTR10, reference compound] |  |  |  |  |  |  | 0.45 ± 0.02 | 1.9 ± 0.1 |  |  |  |  |  |  |  |  |  | 
CSCC[C@H](NC(=O)[C@H](CC(C)C)NC(=O)CNC(=O)[C@H](CC(N)=O)NC(=O)[C@H](C)N)C(=O)N[C@@H](CCC(N)=O)C(=O)N[C@H](C(=O)N[C@@H](CO)C(=O)N[C@@H](CCCCN)C(=O)N[C@@H](CC(C)C)C(=O)O)[C@@H](C)O [SSR5_10, reference compound] |  |  |  |  | 38.6 ± 7.7 | 19.8 ± 2.7 | 24.5 ± 1.9 | 130 ± 48 |  |  |  |  |  |  |  |  |  | 
B1 |  |  |  |  |  |  |  |  | > 1000 | 24.5 | > 5000 | 19.3 | > 5000 | > 5000 | 914 | 430 | 245 | 0.45
B2 |  |  |  |  |  |  |  |  | > 1000 | 38.6 | > 5000 | 31.7 | > 5000 | 516 | 806 | 496 | 245 | 1.1
B3 |  |  |  |  |  |  |  |  | > 1000 | 130 | > 5000 | 50.2 | > 5000 | > 5000 | 1700 | > 5000 | 2400 | 1.9
B4 |  |  |  |  |  |  |  |  | > 1000 | 19.8 | > 3000 | 10 | > 5000 | 433 | 109 | 246 | 166 | 0.1
